Assay results published in ChEMBL document CHEMBL1122671, “Anticonvulsant activity of some 4-aminobenzamides” (J Med Chem, 1984).

How the values were obtained:
[1] = Protective index (PI) which is defined as the ratio of TD50 to the ED50 (ScMet).; type: functional
How it was run: (§1)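 Both values come from ip dosing in 30% PEG 400 to male Carworth Farms number-one mice and were derived by the graphical method.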

[2] = test system: Mus musculus; test: Evaluated for toxicity by using rotarod test in mice at 4 hr; ++ = Activity at 300 mg/kg.; type: organism-based; set-up: dose 300 mg/kg; conditions: in vivo
How it was run: (§2)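 Neurotoxicity in male Carworth Farms number-one mice dosed ip in 30% PEG 400 at 30, 100, 300 and sometimes 600 mg/kg, tested 30 min or 4 h later. Mice placed on a 1-in. knurled rod rotating at 6 rpm; toxicity means failure to stay on the rod for 1 min. Scored by the lowest toxic dose; footnotes record loss of righting reflex or lethality.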

[3] = test system: Mus musculus; test: Anticonvulsant activity against scMet (subcutaneous metrazole) induced seizure in mice at 4 hr; - = No activity at 600 mg/kg.; type: functional, organism-based; set-up: dose 600 mg/kg
How it was run: (§3)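 Male Carworth Farms number-one mice dosed ip (30% PEG 400) at 30, 100, 300 and in some cases 600 mg/kg. Pentylenetetrazole 85 mg/kg given sc as a 0.5% solution in the posterior midline, at 30 min or 4 h. Protection means no clonic spasm of at least 5 s within 30 min. Scored by the lowest protective dose.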

[4] = test system: Mus musculus; test: Evaluated for toxicity by using rotarod test at in mice 30 min; +++ = Activity at 100 mg/kg,*- Loss of righting reflex at less than 600 mg/kg; type: organism-based; conditions: in vivo, 0.5 h; how it was run: as §2
[5] = test system: Mus musculus; test: Anticonvulsant activity against scMet (subcutaneous metrazole) induced seizure in mice at 30 min; +++ = Activity at 100 mg/kg.; type: functional, organism-based; set-up: dose 100 mg/kg
[6] = test system: Mus musculus; test: Anticonvulsant activity against MES (maximal electroshock) induced seizure in mice at 4 hr; ++ = Activity at 300 mg/kg.; type: functional, organism-based; set-up: dose 300 mg/kg
How it was run: (§4)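 Male Carworth Farms number-one mice received the compound ip in 30% polyethylene glycol 400. Doses were 30, 100 and 300 mg/kg, with 600 mg/kg in some cases. Maximal electroshock seizure protection was scored at 30 min and 4 h after dosing. Activity is coded by the lowest effective dose.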

[7] = Protective index (PI) which is defined as the ratio of TD50 to the ED50 (MES).; type: functional; how it was run: as §1
[8] = species: Mus musculus; test: Evaluation of neurologic deficit by rotarod procedure in mice; type: functional
How it was run: (§5)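 Male Carworth Farms number-one mice were dosed ip (30% PEG 400 vehicle) and placed on a 1-in. knurled plastic rod rotating at 6 rpm. Neurotoxicity meant failure to stay on the rod for 1 min. TD50 was determined graphically.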

[9] = test system: Mus musculus; test: Anticonvulsant activity against MES (maximal electroshock) induced seizure in mice at 30 min; +++ = activity at 100 mg/kg; type: functional, organism-based; set-up: dose 100 mg/kg; how it was run: as §4
[10] = test system: Mus musculus; test: Anticonvulsant activity against MES (maximal electroshock) induced seizure in mice at 4 hr; f = No activity at 100 mg/kg; type: functional, organism-based; set-up: dose 100 mg/kg; how it was run: as §4
[11] = test system: Mus musculus; test: Evaluated for toxicity by using rotarod test at in mice 30 min; +++ = activity at 100 mg/kg *-LD50 less than 300 mg/kg; type: organism-based; conditions: in vivo, 0.5 h; how it was run: as §2
[12] = test system: Mus musculus; test: Anticonvulsant activity against scMet (subcutaneous metrazole) induced seizure in mice at 30 min; f = No activity at 100 mg/kg; type: functional, organism-based; set-up: dose 100 mg/kg
[13] = test system: Mus musculus; test: Evaluated for toxicity by using rotarod test in mice at 4 hr; f = No activity at 100 mg/kg; type: organism-based; set-up: dose 100 mg/kg; conditions: in vivo; how it was run: as §2
[14] = test system: Mus musculus; test: Anticonvulsant activity against scMet (subcutaneous metrazole) induced seizure in mice at 4 hr; f = No activity at 100 mg/kg; type: functional, organism-based; set-up: dose 100 mg/kg
[15] = test system: Mus musculus; test: Anticonvulsant activity against scMet (subcutaneous metrazole) induced seizure in mice at 30 min; d = No activity at 300 mg/kg.; type: functional, organism-based; set-up: dose 300 mg/kg
[16] = test system: Mus musculus; test: Evaluated for toxicity by using rotarod test at in mice 30 min; +++ = Activity at 100 mg/kg, *-Loss of righting reflex at less than 300 mg/kg,LD50 less than 600 mg/kg; type: organism-based; conditions: in vivo, 0.5 h; how it was run: as §2
[17] = test system: Mus musculus; test: Anticonvulsant activity against MES (maximal electroshock) induced seizure in mice at 4 hr; d = No Activity at 300 mg/kg.; type: functional, organism-based; set-up: dose 300 mg/kg; how it was run: as §4
[18] = test system: Mus musculus; test: Anticonvulsant activity against MES (maximal electroshock) induced seizure in mice at 30 min; +++ = Activity at 100 mg/kg.; type: functional, organism-based; set-up: dose 100 mg/kg; how it was run: as §4
[19] = species: Mus musculus; test: Evaluation of inhibitory activity against scMet induced convulsions in mice; type: functional
[20] = test system: Mus musculus; test: Evaluation of neurologic deficit by rotarod procedure in mice*-No activity at 300 mg/kg; type: functional; how it was run: as §5
[21] = test system: Mus musculus; test: Anticonvulsant activity against scMet (subcutaneous metrazole) induced seizure in mice at 4 hr; d = No activity at 300 mg/kg.; type: functional, organism-based; set-up: dose 300 mg/kg
[22] = test system: Mus musculus; test: Anticonvulsant activity against scMet (subcutaneous metrazole) induced seizure in mice at 4 hr; ++ indicates activity at 300 mg/kg.; type: functional, organism-based; set-up: dose 300 mg/kg
[23] = test system: Mus musculus; test: Anticonvulsant activity against scMet (subcutaneous metrazole) induced seizure in mice at 30 min; +++ indicates activity at 100 mg/kg.; type: functional, organism-based; set-up: dose 100 mg/kg
[24] = test system: Mus musculus; test: Evaluated for toxicity by using rotarod test in mice at 4 hr; ++ indicates activity at 300 mg/kg.; type: organism-based; set-up: dose 300 mg/kg; conditions: in vivo; how it was run: as §2
[25] = test system: Mus musculus; test: Evaluated for toxicity by using rotarod test at in mice 30 min; ++ indicates activity at 300 mg/kg.; type: organism-based; set-up: dose 300 mg/kg; conditions: in vivo, 0.5 h; how it was run: as §2
[26] = test system: Mus musculus; test: Anticonvulsant activity against MES (maximal electroshock) induced seizure in mice at 4 hr; +++ indicates activity at 100 mg/kg.; type: functional, organism-based; set-up: dose 100 mg/kg; how it was run: as §4
[27] = test system: Mus musculus; test: Anticonvulsant activity against scMet (subcutaneous metrazole) induced seizure in mice at 30 min; + = Activity at 600 mg/kg.; type: functional, organism-based; set-up: dose 600 mg/kg
[28] = test system: Mus musculus; test: Evaluated for toxicity by using rotarod test in mice at 30 min; + = Activity at 600 mg/kg.; type: organism-based; set-up: dose 600 mg/kg; conditions: in vivo, 0.5 h; how it was run: as §2
[29] = test system: Mus musculus; test: Evaluated for toxicity by using rotarod test in mice at 4 hr; + = Activity at 600 mg/kg.; type: organism-based; set-up: dose 600 mg/kg; conditions: in vivo; how it was run: as §2
[30] = test system: Mus musculus; test: Anticonvulsant activity against scMet (subcutaneous metrazole) induced seizure in mice at 4 hr; + = Activity at 600 mg/kg.; type: functional, organism-based; set-up: dose 600 mg/kg
[31] = test system: Mus musculus; test: Anticonvulsant activity against MES (maximal electroshock) induced seizure in mice at 4 hr; Activity at 300 mg/kg.; type: functional, organism-based; set-up: dose 300 mg/kg; how it was run: as §4
[32] = test system: Mus musculus; test: Anticonvulsant activity against MES (maximal electroshock) induced seizure in mice at 30 min; + indicates activity at 600 mg/kg.; type: functional, organism-based; set-up: dose 600 mg/kg
How it was run: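 Male Carworth Farms number-one mice; compounds in 30% polyethylene glycol 400, given ip at 30, 100 and 300 mg/kg, some also at 600 mg/kg. Maximal electroshock challenge at 30 min or 4 h after dosing. Scored by the lowest dose giving protection (++++ 30, +++ 100, ++ 300, + 600 mg/kg; - none at 600).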

[33] = test system: Mus musculus; test: Anticonvulsant activity against scMet (subcutaneous metrazole) induced seizure in mice at 30 min; ++ indicates activity at 300 mg/kg.; type: functional, organism-based; set-up: dose 300 mg/kg
[34] = test system: Mus musculus; test: Evaluated for toxicity by using rotarod test in mice at 4 hr; + indicates activity at 600 mg/kg.; type: organism-based; set-up: dose 600 mg/kg; conditions: in vivo; how it was run: as §2
[35] = Evaluation of neurologic deficit by rotarod procedure in mice.; type: ADME, organism-based; conditions: mouse, in vivo; how it was run: as §5
[36] = test system: Mus musculus; test: Anticonvulsant activity against scMet (subcutaneous metrazole) induced seizure in mice at 4 hr; - indicates no activity at 600 mg/kg.; type: functional, organism-based; set-up: dose 600 mg/kg; how it was run: as §3
[37] = test system: Mus musculus; test: Anticonvulsant activity against MES (maximal electroshock) induced seizure in mice at 4 hr; +++ = Activity at 100 mg/kg.; type: functional, organism-based; set-up: dose 100 mg/kg; how it was run: as §4

Nc1ccc(C(=O)Nc2ccccc2)cc1
PI [1]: 1.9
Toxicity [2]: Activity at 100 mg/kg,*- Loss of righting reflex at < 600 mg/kg
Activity [3]: Not toxic
Toxicity [4]: Activity at 100 mg/kg,*- Loss of righting reflex at < 600 mg/kg
Activity [5]: Activity at 100 mg/kg
Activity [6]: Activity at 100 mg/kg
PI [7]: 2.2
TD50 [8]: 111 mg/kg

CCCCCCNC(=O)c1ccc(N)cc1
Activity [9]: activity at 100 mg/kg
Activity [10]: No activity
Toxicity [11]: activity at 100 mg/kg *-LD50 < 300 mg/kg
Activity [12]: No activity
Toxicity [13]: No activity
Activity [14]: No activity

CCCCNC(=O)c1ccc(N)cc1
PI [1]: 1.3
Activity [15]: No activity
Toxicity [16]: Activity at 100 mg/kg, *-Loss of righting reflex at < 300mg/kg,LD50 < 600 mg/kg
Activity [17]: No activity
Toxicity [2]: Activity at 100 mg/kg, *-Loss of righting reflex at < 300mg/kg,LD50 < 600 mg/kg
Activity [18]: Activity at 100 mg/kg
ED50 [19]: 83 mg/kg
PI [7]: 2.2
TD50 [20]: 105 mg/kg
Activity [21]: No activity

CC(NC(=O)c1ccc(N)cc1)c1ccccc1 (stereo not drawn)
PI [1]: 4.1
Activity [22]: activity at 100 mg/kg
Activity [23]: activity at 100 mg/kg
Toxicity [24]: activity at 300 mg/kg
Toxicity [25]: activity at 300 mg/kg
PI [7]: 9.5
Activity [26]: activity at 100 mg/kg
TD50 [8]: 171 mg/kg

CCNC(=O)c1ccc(N)cc1
Activity [27]: Activity at 100 mg/kg
Toxicity [28]: Activity at 600 mg/kg
Toxicity [29]: Activity at 600 mg/kg
Activity [18]: Activity at 100 mg/kg
Activity [30]: Activity at 100 mg/kg
Activity [6]: Activity at 100 mg/kg

CC(CNC(=O)c1ccc(N)cc1)c1ccccc1 (stereo not drawn)
Activity [22]: activity at 300 mg/kg
Activity [31]: activity at 300 mg/kg
Activity [32]: activity at 300 mg/kg
Toxicity [24]: activity at 300 mg/kg
Activity [33]: activity at 300 mg/kg
Toxicity [25]: activity at 300 mg/kg

Nc1ccc(C(=O)NC2CCCCC2)cc1
PI [1]: 1.5
Toxicity [34]: activity at 300 mg/kg
TD50 [35]: 189 mg/kg
Activity [36]: Not toxic
Activity [18]: Activity at 100 mg/kg
Toxicity [25]: activity at 300 mg/kg
Activity [5]: Activity at 100 mg/kg
PI [7]: 2.8
Activity [37]: Activity at 100 mg/kg
